Published values gathered from unrelated publications.
Compare with care: the assays were run in different laboratories.
Target: Myosin light chain kinase (MYLK3, Homo sapiens, UniProt Q32MK0)
One construct used (Q32MK0 1-819): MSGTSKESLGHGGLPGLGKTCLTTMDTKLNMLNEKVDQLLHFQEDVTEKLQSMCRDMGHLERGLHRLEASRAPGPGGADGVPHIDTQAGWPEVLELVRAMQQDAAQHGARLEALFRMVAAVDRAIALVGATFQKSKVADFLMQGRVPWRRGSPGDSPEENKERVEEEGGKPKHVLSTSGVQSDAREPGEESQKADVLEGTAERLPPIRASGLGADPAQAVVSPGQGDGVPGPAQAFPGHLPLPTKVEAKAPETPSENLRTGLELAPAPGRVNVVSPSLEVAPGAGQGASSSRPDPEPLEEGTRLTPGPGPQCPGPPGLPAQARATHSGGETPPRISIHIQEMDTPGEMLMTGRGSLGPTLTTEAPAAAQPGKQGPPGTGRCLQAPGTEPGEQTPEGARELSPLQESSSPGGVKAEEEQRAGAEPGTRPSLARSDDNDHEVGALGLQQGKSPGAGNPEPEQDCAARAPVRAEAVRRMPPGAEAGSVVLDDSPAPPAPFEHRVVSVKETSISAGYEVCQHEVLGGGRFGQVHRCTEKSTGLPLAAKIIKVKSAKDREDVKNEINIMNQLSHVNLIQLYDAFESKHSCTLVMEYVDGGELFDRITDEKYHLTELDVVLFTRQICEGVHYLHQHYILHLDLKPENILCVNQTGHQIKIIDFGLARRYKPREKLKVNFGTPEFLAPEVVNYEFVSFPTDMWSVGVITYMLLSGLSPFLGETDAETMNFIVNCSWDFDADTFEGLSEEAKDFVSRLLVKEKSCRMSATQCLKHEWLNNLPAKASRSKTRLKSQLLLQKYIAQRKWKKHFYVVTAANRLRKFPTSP

| Compound | observed | method | tested at | remaining binding [%] |
| --- | --- | --- | --- | --- |
| C=CC(=O)N1CCC(C(=O)NCC(=O)N2CCN(c3nc(-c4cnc(N)nc4C(F)F)nc(N4CCOCC4)n3)CC2)CC1 | binding | competition with immobilised ligand | 1 µM | 92 |
| N[C@@H]1CCN(c2nccc(-c3cnn4ncccc34)n2)C1 | binding | – | 1 µM | 100 |
| CCN1CCN(Cc2ccc(C(=O)Nc3ccc(C)c(Oc4ccc5c(c4)CC(=O)N5)c3)cc2C(F)(F)F)CC1 | binding | competition with immobilised ligand | 1 µM | 100 |
| COc1ccc2c(c1)O[C@H](c1ccc(OC)c(OC)c1)C[C@@H]2NC(=O)C1(c2ccc3c(c2)OC(F)(F)O3)CC1 | cell-free assay | competition with immobilised ligand | 1 µM | 95 |
| COc1ccnn2ncc(-c3ccnc(N(C)C)n3)c12 | binding | – | 1 µM | 71 |
| NS(=O)(=O)c1cc(NC(=O)Cc2ccccc2)ccc1Oc1cccc(Cl)c1 | cell-free assay | competition with immobilised ligand | 1 µM | 89 |
| O=C(NCC1CCOCC1)c1n[nH]cc1NC(=O)c1c(F)cccc1F | binding | competition with immobilised ligand | 1 µM | 100 |
| COc1ncc2cc3ccccc3nc2c1C#N | cell-free assay | competition with immobilised ligand | 5 µM | 96 |
| COc1cnc(Nc2cccc(S(N)(=O)=O)c2)nc1N1CCN(c2ccccc2)CC1 | binding | competition with immobilised ligand | 1 µM | 97 |
| O=C(NCCCN1CCOCC1)c1ccc(Nc2ncc(Cl)c(-c3ccc(Cl)s3)n2)cc1 | binding | competition with immobilised ligand | 1 µM | 7.9 |
| C[C@H](c1ccc(F)cc1)N(Cc1cccc(C(=O)O)c1)C(=O)c1cnc2ccccc2c1 | cell-free assay | competition with immobilised ligand | 1 µM | 100 |
| CN(C)c1nccc(-c2cnn3ncccc23)n1 | binding | – | 1 µM | 100 |
| O=C(Nc1cccnn1)N1CCC(=Cc2cccc(Oc3ccc(C(F)(F)F)cn3)c2)CC1 | cell-free assay | competition with immobilised ligand | 1 µM | 100 |
| CN(C)c1nccc(-c2cnc3ncccn23)n1 | binding | – | 1 µM | 100 |
| CS(=O)(=O)NCC[C@H](NC(=O)c1cncc2c1cnn2-c1ccc(F)cc1)c1ccnc(S(C)(=O)=O)c1 | cell-free assay | competition with immobilised ligand | 1 µM | 100 |
| CN(CCCC(F)(F)F)c1nccc(-c2cnn3ncccc23)n1 | binding | – | 1 µM | 100 |
| O=C(c1ccc(Nc2nccc(-c3cc4ccccc4s3)n2)cc1)N1CCC(N2CCCC2)CC1 | binding | competition with immobilised ligand | 1 µM | 2.5 |
| C[C@@H]1CCN(c2nccc(-c3cnn4ncccc34)n2)C1 | binding | – | 1 µM | 91 |
| CCS(=O)(=O)c1cc2cc(C[C@](O)(CC(C)(C)c3ccc(F)cc3C(N)=O)C(F)(F)F)[nH]c2cn1 | cell-free assay | competition with immobilised ligand | 1 µM | 74 |
| O=C(c1ccc(Nc2ncc(Cl)c(-c3ccc(Cl)s3)n2)cc1)N1CCC(N2CCCC2)CC1 | binding | competition with immobilised ligand | 1 µM | 6.7 |
